MrgX1 agonist: agonists of human MrgX1 receptor, primary screen, HEK293 cells, Fluo-4 calcium flux | AID 588627, 2011 | B-score at 10 µM | Mas-related G-protein coupled receptor member X1 (Homo sapiens), Q96LB2 | 310,000 tested, 0.44% active | Fluo-4 calcium fluorescence, agonist mode; active compounds read high;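 active = calcium response B-score plate-corrected fluorescence ratio at least 3 library SD, with starting fluorescence B-score inside 5 SD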
Target sequence (Q96LB2 whole entry, looked up): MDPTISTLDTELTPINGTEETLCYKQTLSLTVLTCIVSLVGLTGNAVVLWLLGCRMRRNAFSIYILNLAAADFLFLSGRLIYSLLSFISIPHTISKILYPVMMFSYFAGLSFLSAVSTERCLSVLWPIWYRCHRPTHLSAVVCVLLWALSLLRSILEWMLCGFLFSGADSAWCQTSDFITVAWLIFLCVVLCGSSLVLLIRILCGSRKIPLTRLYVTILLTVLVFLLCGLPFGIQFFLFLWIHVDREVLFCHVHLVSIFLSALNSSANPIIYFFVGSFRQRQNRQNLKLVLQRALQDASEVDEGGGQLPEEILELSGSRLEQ
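Material – MrgX1-expressing HEK293 cells · Input – 15,000 cells seeded per well · Dosing – compound as first of three additions · Times – overnight seeding, then 1 h dark dye loading · Measured by – kinetic Fluo-4 NW fluorescence of intracellular calcium · Read-out – B-scored fluorescence response ratio · Benchmarks – positive and negative control wells on each plate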
MrgX1 antagonist: antagonists of human MrgX1 receptor, primary screen, HEK293 cells, Fluo-4 calcium flux | Mas-related G-protein coupled receptor member X1 (Homo sapiens), Q96LB2 | BAM8-22 antagonism; active compounds read low | B-score at 10 µM | 310,000 tested, 1.3% active | AID 588676, 2011;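 active = calcium-response B-score plate-corrected more than 3 library SD below zero, starting fluorescence within 5 deviations, no agonist response on first addition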;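 also: peak minus trough fluorescence over baseline after final BAM8-22 challenge near maximal dose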
RGS4 pot: RGS4 potentiators or activators, primary screen, cell-based, HEK293 M3R inducible RGS4, calcium flux | 310,000 tested, 0.92% active | AID 463111, 2010 | carbachol calcium flux Fluo4; active compounds read low | B-score at 10 µM;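 active = B-score of the integrated calcium signal more than 4 SD below the library mean, with starting fluorescence not abnormally high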;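 also: negative B-score means reduced calcium response which marks RGS4 activation or potentiation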
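Material: M3R-expressing HEK293 line, RGS4 induced by doxycycline | Schedule: Overnight RGS4 induction, 30 min dye load 37 °C, 20 min compound RT | Measured by: Fluo4 fluorescence kinetic imaging of calcium | Read-out: Integrated calcium ratio converted to B score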
RGS4 block: RGS4 inhibitors, primary screen, cell-based, HEK293 M3R inducible RGS4, calcium flux. Fluo-4 calcium flux; active compounds read high; triggered by carbachol at its EC20. B-score at 10 µM. 310,000 tested, 0.45% active;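 active = B-score, a plate-corrected calcium signal, over three deviations above library mean, with baseline fluorescence within five deviations of library mean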;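 also: RGS4 expression induced by doxycycline in cells with stable M3 receptor; B-score is computed from the integrated fluorescence ratio over baseline after carbachol; higher B-score means a larger calcium signal and so more RGS4 inhibition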
Target sequence (P49798 whole entry, looked up): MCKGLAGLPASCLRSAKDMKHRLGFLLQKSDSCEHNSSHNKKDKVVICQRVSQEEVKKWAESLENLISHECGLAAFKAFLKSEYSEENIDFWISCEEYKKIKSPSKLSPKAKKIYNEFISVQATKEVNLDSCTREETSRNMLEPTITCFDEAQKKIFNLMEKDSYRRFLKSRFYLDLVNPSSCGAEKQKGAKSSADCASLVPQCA
MrgX1 PAM: positive allosteric modulators of MrgX1, primary screen, HEK293 cells, Fluo-4 calcium flux | Mas-related G-protein coupled receptor member X1 (Homo sapiens), Q96LB2 | FDSS; active compounds read high | B-score at 10 µM | 310,000 tested, 0.63% active | AID 588675, 2011;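 active = plate-corrected calcium response at least 3 library SD above typical, normal starting fluorescence, not activating the receptor alone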;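 also: compound read alongside a low EC10 to EC30 dose of BAM8-22 agonist; peak minus trough fluorescence over baseline measured at the second addition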
RGS4 act valid: reduced carbachol calcium response, RGS4-induced M3R cells, confirmation, RGS4 activator project, cell-based, HEK293 M3R/RGS4 inducible, calcium flux, duplicate. 1,100 tested, 89% active. carbachol calcium flux Fluo4. inhibition, % at 10 µM. shares compounds with RGS4 pot;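 active = inhibition above 3 SD of the buffer control wells, cut at about 41% in these data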;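 also: signal is the integrated peak-minus-minimum Fluo4 fluorescence over baseline ratio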
RGS4 act ctr: counter-screen for RGS4 activators: effect in non-induced cells; shares compounds with RGS4 pot; HEK293 M3R non-induced RGS4, Fluo4 calcium flux; after carbachol challenge at its EC90; inhibition, % at 10 µM; 1,100 tested, 82% active; AID 602283;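 active = inhibition exceeding 3 SD of buffer-only control wells, cut at about 26% in these data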;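 also: percent drop in integrated peak-minus-baseline over baseline Fluo4 ratio after carbachol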
* = called active by the depositor; i = inactive; nt = no result given. Compounds with a hit are over-represented: about 3.5% of the library has one in this group of screens.

SMILES	MrgX1 agonist	MrgX1 antagonist	RGS4 pot	RGS4 block	MrgX1 PAM	RGS4 act valid	RGS4 act ctr
COCCCNC(=O)c1c(N)n(/N=C/c2cccs2)c2nc3ccccc3nc12	i	i	-8.13*	i	i	0.0	0.0
CN(c1ccccc1)S(=O)(=O)c1cccc(C(=O)NCCc2c[nH]c3ccccc23)c1	i	i	-9.16*	i	i	74.0*	47.8*
Cc1ccc2[nH]c(C(=O)N3CCOCC3)cc2c1	i	i	i	i	i	nt	nt
CCOC(=O)c1cc(NC(=O)Cc2ccc(S(=O)(=O)N3CCOCC3)s2)cc(C(=O)OCC)c1	i	i	-8*	i	i	64.5*	36.3*
O=C(C[n+]1cc(-c2ccc(Cl)c(Cl)c2)n2c1CCC2)N1c2ccccc2Sc2ccccc21	i	i	-11.2*	i	i	93.0*	94.8*
CC(NC(=O)Cc1ccc(NC2=NC3CS(=O)(=O)CC3S2)cc1)c1ccccc1 (stereo not drawn)	i	i	i	i	i	nt	nt
CN(C(=O)c1ccc2c(c1)SC1=NS(=O)(=O)CCN12)C(c1ccccc1)c1ccccc1	i	i	i	i	i	nt	nt
Cc1cc(C)n(S(=O)(=O)c2ccc3ccccc3c2)n1	i	i	-7.92*	i	i	75.5*	83.8*
O=C(O)c1ccccc1NS(=O)(=O)c1ccc(NNC(=S)Nc2ccc(OC(F)F)cc2)c([N+](=O)[O-])c1	nt	nt	-11.7*	i	nt	0.0	0.0
CSc1ccc(S(=O)(=O)N2CCN(Cc3ccc4c(c3)OCO4)CC2)cc1	i	i	-9.9*	i	i	92.5*	91.3*
CCOC(=O)c1cc(C)nc(N2CCCCC2)c1C#N	i	i	-11.3*	i	i	0.0	0.0
COc1cccc(Oc2nc(N)ncc2[N+](=O)[O-])c1	i	i	i	i	i	nt	nt
CCCCCCCCOC(=O)C1=C(C)Nc2nnnn2C1c1cccs1 (stereo not drawn)	i	i	-10.7*	i	i	90.0*	75.3*
COc1ccc(C2(C)NC(=O)N(CC(=O)Nc3cccnc3Cl)C2=O)cc1 (stereo not drawn)	i	i	i	i	i	nt	nt
CCn1c(SCC(=O)N2CCCCC2C)nnc1-c1ccco1 (stereo not drawn)	i	i	i	i	i	nt	nt
C=CCN(C(=O)c1csnn1)C(C(=O)NC1CCCC1)c1c(F)cccc1Cl (stereo not drawn)	i	i	i	i	i	nt	nt
COc1ccc(S(=O)(=O)N2CCC(N3CCN(Cc4ccccc4)CC3)CC2)cc1	i	i	-8.02*	i	i	86.5*	49.8*
CC(C)c1ccccc1NC(=O)COC(=O)c1cccnc1	i	i	i	i	i	nt	nt
CC(C)NC(=O)CN1CCN(Cc2nc(C(c3ccccc3)c3ccccc3)no2)CC1	i	i	-7.64*	i	i	92.5*	58.3*
Cn1c(=O)n(CCOc2ccccc2Cl)c2ccccc21	i	i	-7.82*	i	i	88.0*	39.8*
CCc1cc(Br)ccc1NC(=S)NCCc1ccccc1	i	i	i	i	i	nt	nt
O=C(NC1CCCC1)C(c1ccccn1)N(Cc1ccc(F)cc1)C(=O)c1csnn1 (stereo not drawn)	i	i	i	i	i	nt	nt
CCN=C1SC(C(=O)Nc2cccc(Br)c2)CC(=O)N1CC (stereo not drawn)	i	i	-7.84*	i	i	56.0*	83.8*
Cc1ccccc1NC(=O)c1ccc2c(c1)OCCO2	i	i	i	i	i	nt	nt
CCOC(=O)N1CCC(N2CCN(C3CCCC3)C(CCO)C2)CC1 (stereo not drawn)	i	i	-10.2*	i	i	89.0*	58.8*
SMILES	MrgX1 agonist	MrgX1 antagonist	RGS4 pot	RGS4 block	MrgX1 PAM	RGS4 act valid	RGS4 act ctr
Cc1ccc(S(=O)(=O)N(Cc2ccc(Cl)cc2)c2ccccc2C(=O)NCc2ccco2)cc1	i	i	i	i	i	nt	nt
COc1ccc(NC2=NCC(Cc3ccc(Br)cc3)S2)cc1 (stereo not drawn)	i	i	-8.85*	i	i	94.0*	82.8*
COC(=O)c1ccc(CN2CCCC(CCC(=O)NCc3ccc(C)o3)C2)cc1 (stereo not drawn)	i	i	-8.99*	i	i	88.0*	70.8*
O=C(c1ccc(-c2nc3ccccc3s2)o1)N1CCN(c2ccccc2O)CC1	i	i	-8.29*	i	i	86.0*	52.8*
CSc1nc2ccccc2n1Cc1c(Cl)cccc1Cl	i	i	-8.41*	i	i	95.0*	86.3*
CCOC(=O)CSc1nc(C2CC2)cc(-c2ccc(F)cc2)c1C#N	i	i	-8.48*	i	i	65.5*	0.0
CCCN(CCC)CCCOC(=O)c1ccc(Cl)cc1Cl	i	i	-8.34*	i	i	70.5*	83.8*
Cn1nc(-c2ccccc2)c2ncc(C(F)(F)F)cc21	i	i	i	i	i	nt	nt
C=CCNC(=O)c1onc(CSc2ccc(F)cc2)c1C(=O)NCCOC	i	i	i	i	i	nt	nt
Cc1cc(C)n2nc(SCc3nnc(SCCCCl)o3)nc2n1	i	i	-7.71*	i	i	77.5*	34.8*
Cc1ccc(C)c(C(=O)C(C)OC(=O)CN2C(=O)NC3(CC(C)CC(C)(C)C3)C2=O)c1 (stereo not drawn)	i	i	i	i	i	nt	nt
COc1ccccc1C(CNC(=O)c1cccc(NS(=O)(=O)c2ccc(C)c(F)c2)c1)N(C)C (stereo not drawn)	i	i	-8.36*	i	i	77.0*	54.8*
COc1cc2nc(Nc3ccc(C)c(C)c3)nc(N)c2cc1OC	i	i	-10.2*	i	i	61.0*	0.0
Cc1cccc2cc(/C=C/C(=O)c3ccco3)c(Cl)nc12	i	i	i	i	i	nt	nt
Cc1ccc(S(=O)(=O)N(C)C)cc1NC(=O)CSc1nc2ccccc2c(=O)n1CC1CCCO1 (stereo not drawn)	i	i	i	i	i	nt	nt
CCN1CCN(c2nc(-c3ccccc3)c3ccccc3n2)CC1	i	i	-8.64*	i	i	82.0*	39.8*
